The record followed here is PubChem BioAssay AID1943 (The Scripps Research Institute Molecular Screening Center, 2009).

For orientation: inhibition means how much of the control response was suppressed.

Molecules are shown by their SMILES. In all, about 1,600 compounds went through this assay and about 500 (31%) were called active. The full list was thinned out, with actives kept by preference. Values without a mark were called inactive.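 The calls were made as follows: active = inhibition above the mean of all tested compounds plus 3 SD, cutoff set per campaign (cut at about 36% in these data); inactive = the rest.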

The test concerns Hepatitis C virus NS3 helicase. In words: blockers of HCV NS3 DNA unwinding – biochemical, Cy5 molecular beacon fluorescence, triplicate, confirmation (AID 1943). As to conditions: at 10.9 µM, active compounds read high. Summed up: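 Material – hepatitis C virus NS3 helicase fragment · Medium – MOPS pH 6.5 buffer with additives · Compound – single nominal final dose of 10.9 µM, DMSO vehicle · Times – 0 and 60 min reads at 25 °C · Detection – Cy5 fluorescence · Read-out basis – % inhibition of unwinding · Benchmarks – DMSO and thioflavine S wells · Replication – triplicate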
`O=C1CC(=O)N(Cc2ccccc2)C(=O)N1CCCCCCN1C(=O)CC(=O)N(Cc2ccccc2)C1=O`: the inhibition was 55.3% (active).

`COc1ccc(N2C(=O)/C(=C/c3ccco3)C(=O)NC2=S)cc1`: the inhibition is 82% (active).

On to `CC(C)n1c(=O)c(C=Nc2ccc(Br)cc2)c(O)n(Cc2ccco2)c1=O`, for which the inhibition was 1.92%.
